Assay results taken from ChEMBL document CHEMBL4196009, “Novel vitexin-inspired scaffold against leukemia” (Eur J Med Chem, 2018).

Legend:
KOPN-8 [1] = test: Antiproliferative activity against human KOPN8 cells after 72 hrs by CelTiter-Glo assay; type: functional, cell-based; details: KOPN-8, 72 h
SEM cells = test: Antiproliferative activity against human SEM cells after 72 hrs by CelTiter-Glo assay; type: functional, cell-based
SUP-B15 = test: Antiproliferative activity against human SUP-B15 cells after 72 hrs by CelTiter-Glo assay; type: functional, cell-based; details: SUP-B15, 72 h
UoC-B1 = test: Antiproliferative activity against human UOCB1 cells after 72 hrs by CelTiter-Glo assay; type: functional, cell-based; details: UoC-B1, 72 h
HepG2 = test: Antiproliferative activity against human HepG2 cells after 72 hrs by CelTiter-Glo assay; type: functional, cell-based; details: HepG2, 72 h
BJ = test: Antiproliferative activity against human BJ cells after 72 hrs by CelTiter-Glo assay; type: cell-based
KOPN-8 [2] = test: Induction of apoptosis in human KOPN8 cells assessed as late apoptotic cells at 10 uM after 24 hrs by Annexin V-FITC/propidium iodide staining-based flow cytometry (reference value: 9.5%); type: functional
Summary of the method: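 KOPN-8 cells were treated for 24 h, with a DMSO vehicle control and a staurosporine positive control. Cells were stained with FITC-Annexin V and propidium iodide and analysed by flow cytometry. Quadrant gating separated viable, early apoptotic, late apoptotic (Q2) and necrotic populations.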

MDA-MB-231 = test: Cell cycle arrest in human MDA-MB-231 cells assessed as accumulation at G2/M phase at 20 uM after 24 hrs by propidium iodide staining-based flow cytometry (reference value: 9.38%); type: functional
KOPN-8 [3] = test: Induction of apoptosis in human KOPN8 cells assessed as effect on Mcl-1 level at 30 uM pre-treated with NAC for 1 hr and measured after 3 hrs by Western blot analysis relative to control; type: functional
Summary of the method: (§1)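 KOPN-8 cells were exposed to compound for 3 h and 24 h, with or without N-acetylcysteine added to a parallel set as antioxidant. Lysates were analysed by Western blot for cleaved PARP, Mcl-1, Ser-2-phosphorylated RNAPII CTD, cMyc, total Rb and pRb. Signals were compared against controls for dose-dependent change.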

KOPN-8 [4] = test: Induction of apoptosis in human KOPN8 cells assessed as effect on Mcl-1 level at 100 uM after 24 hrs by Western blot analysis relative to control; type: functional
Summary of the method: (§2)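 KOPN-8 cells were treated at 10–100 µM final, with or without N-acetylcysteine co-addition, for 3 h and 24 h. Lysates were analysed by Western blot for PARP cleavage, Mcl-1, phospho-Ser2 RNAPII CTD, c-Myc, total Rb and pRb. Levels are relative to the vehicle control.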

KOPN-8 [5] = test: Induction of apoptosis in human KOPN8 cells assessed as effect on Mcl-1 level at 10 uM pre-treated with NAC for 1 hr and measured after 24 hrs by Western blot analysis relative to control; type: functional
Homo sapiens [6] = organism: Homo sapiens; test: Inhibition of RNA polymerase 2 C-terminal domain phosphorylation at Ser2 residue in human KOPN8 cells at 30 uM after 24 hrs by Western blot analysis relative to control; type: cell-based; summary of the method: as §1
KOPN-8 [7] = test: Effect on c-Myc expression in human KOPN8 cells at 10 uM after 3 hrs by Western blot analysis relative to control; type: functional; summary of the method: as §2
[8] = target: T1, Retinoblastoma-associated protein (Homo sapiens) (UniProt P06400); test: Inhibition of Rb phosphorylation in human KOPN8 cells assessed as ratio of phosphorylated Rb to total Rb levels at 100 uM pre-treated with NAC for 1 hr and measured after 3 hrs by Western blot analysis relative to control; type: cell-based
T1 sequence (whole entry): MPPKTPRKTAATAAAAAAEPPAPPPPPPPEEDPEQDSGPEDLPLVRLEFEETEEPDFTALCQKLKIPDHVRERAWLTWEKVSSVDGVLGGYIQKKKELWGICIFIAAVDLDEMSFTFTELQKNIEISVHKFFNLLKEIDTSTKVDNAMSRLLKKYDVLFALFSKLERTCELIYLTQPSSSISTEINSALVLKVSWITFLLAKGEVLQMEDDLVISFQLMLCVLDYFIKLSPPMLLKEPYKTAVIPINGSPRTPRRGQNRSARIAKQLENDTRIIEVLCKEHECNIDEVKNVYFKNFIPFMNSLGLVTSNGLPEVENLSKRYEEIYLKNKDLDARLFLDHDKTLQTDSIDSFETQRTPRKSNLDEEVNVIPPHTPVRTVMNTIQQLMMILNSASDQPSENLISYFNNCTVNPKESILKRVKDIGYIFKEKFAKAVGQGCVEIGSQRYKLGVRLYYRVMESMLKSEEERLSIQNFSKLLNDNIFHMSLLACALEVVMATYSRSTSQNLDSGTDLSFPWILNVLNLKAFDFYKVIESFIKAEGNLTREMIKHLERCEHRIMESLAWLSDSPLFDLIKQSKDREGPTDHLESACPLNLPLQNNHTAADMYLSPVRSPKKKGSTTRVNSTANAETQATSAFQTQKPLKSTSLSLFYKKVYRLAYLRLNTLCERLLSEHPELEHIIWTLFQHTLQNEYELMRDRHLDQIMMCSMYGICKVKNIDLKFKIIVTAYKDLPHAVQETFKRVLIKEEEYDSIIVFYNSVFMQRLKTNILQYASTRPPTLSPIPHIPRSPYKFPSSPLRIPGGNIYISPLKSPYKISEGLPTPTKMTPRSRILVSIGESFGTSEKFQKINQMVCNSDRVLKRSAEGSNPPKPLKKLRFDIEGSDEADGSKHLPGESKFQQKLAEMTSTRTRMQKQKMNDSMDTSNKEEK
Summary of the method: (§3)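 KOPN-8 pre-B ALL cells were treated for 3 h and 24 h, with or without N-acetyl cysteine added to a parallel set of cells as an antioxidant/ROS quencher. Lysates were analysed by Western blot for phosphorylated Rb and total Rb. The same blots also probed PARP cleavage, Mcl-1, Ser-2-phosphorylated RNAPII CTD and cMyc.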

[9] = target: T1, Retinoblastoma-associated protein (Homo sapiens); test: Inhibition of Rb phosphorylation in human KOPN8 cells assessed as ratio of phosphorylated Rb to total Rb levels at 30 uM after 24 hrs by Western blot analysis relative to control; type: cell-based; summary of the method: as §3
[10] = target: T1, Retinoblastoma-associated protein (Homo sapiens); test: Inhibition of Rb phosphorylation in human KOPN8 cells assessed as ratio of phosphorylated Rb to total Rb levels at 10 uM pre-treated with NAC for 1 hr and measured after 24 hrs by Western blot analysis relative to control; type: cell-based; summary of the method: as §3
KOPN-8 [11] = test: Induction of apoptosis in human KOPN8 cells assessed as early apoptotic cells at 5 uM after 24 hrs by Annexin V-FITC/propidium iodide staining-based flow cytometry (reference value: 0.1%); type: functional
Summary of the method: (§4)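 KOPN-8 cells treated 24 h alongside a DMSO vehicle and a staurosporine (2.0 µM) positive control. Apoptosis was scored by FITC Annexin V / propidium iodide flow cytometry with quadrant gating (early, late apoptotic). DNA content was measured by PI staining to give the percentage of cells in G0/G1, S and G2/M. Groups were compared by t-test; error bars are SD.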

KOPN-8 [12] = test: Cell cycle arrest in human KOPN8 cells assessed as accumulation at G2/M phase at 5 uM after 24 hrs by propidium iodide staining-based flow cytometry (reference value: 9.67%); type: functional; summary of the method: as §4
Homo sapiens [13] = organism: Homo sapiens; test: Inhibition of RNA polymerase 2 C-terminal domain phosphorylation at Ser2 residue in human KOPN8 cells at 0.5 uM after 24 hrs by Western blot analysis; type: cell-based; summary of the method: as §1

SMILES | EC50 (KOPN-8 [1]) [µM] | EC50 (SEM cells) [µM] | EC50 (SUP-B15) [µM] | EC50 (UoC-B1) [µM] | EC50 (HepG2) [µM] | EC50 (BJ) [µM] | Activity (KOPN-8 [2]) [%] | Activity (MDA-MB-231) [%] | fold change (FC) (KOPN-8 [3]) | fold change (FC) (KOPN-8 [4]) | fold change (FC) (KOPN-8 [5]) | fold change (FC) (Homo sapiens [6]) | fold change (FC) (KOPN-8 [7]) | fold change (FC) [8] | fold change (FC) [9] | fold change (FC) [10] | Activity (KOPN-8 [11]) [%] | Activity (KOPN-8 [12]) [%] | fold change (FC) (Homo sapiens [13])
COc1ccc(-c2c(I)c(=O)c3c(OC)cc(OC)cc3n2S(=O)(=O)c2ccc(OC)cc2)cc1 | 8.58 | 5.52 | 12.3 | 2.55 | > 17.3 | > 34.5 | 69.2 | 15.97 | 0.8 | 0.1 | 0.8 | 1.6 | 0.9 | 1.1 | 1 | 1 |  |  | 
CN(C)C(=O)c1cc2cnc(Nc3ccc(N4CCNCC4)cn3)nc2n1C1CCCC1 [RIBOCICLIB] | 0.501 | 0.461 | > 65.5 | > 65.5 | 0.286 | > 65.5 |  |  |  |  |  |  |  |  |  |  | 0.5 | 28.79 | 2.3
